Test results as given in ChEMBL document CHEMBL1151715, “Novel D-xylose derivatives stimulate muscle glucose uptake by activating AMP-activated protein kinase alpha” (J Med Chem, 2008).
The source made the active and inactive calls. The calls are words filed in the database; no cut-off is given here.

Key:
[1] = test system: L6; experiment: Effect on [3H]2-deoxy-D-glucose uptake in rat L6 cells at 150 uM relative to control; type: functional
Method in brief: (§1)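 L6 myotubes were held in αMEM with 2% FCS and 23.0 mM D-glucose for 24 h. They were then treated with increasing concentrations in medium with 10% FCS and 23.0 mM D-glucose for 7 or 18 h; vehicle controls ran 18 h. After washing, uptake was measured with 0.1 mM dGlc plus 1.3 µCi/mL [3H]dGlc in PBS pH 7.4 for 5 min at room temperature. Ice-cold PBS stop, SDS lysis, scintillation counting; basal rate set to 100%.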

[2] = Cytotoxicity against rat L6 cells by MTT assay; type: cell-based
Method in brief: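 MTT assay on L6 myotubes after the treatment incubations: MTT at 2 mg/mL in αMEM for 30 min at 37 °C, formazan dissolved in DMSO, absorbance read at 570 nm.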

[3] = test system: L6; experiment: Effect on [3H]2-deoxy-D-glucose uptake in rat L6 cells at 100 uM relative to control; type: functional; method in brief: as §1
[4] = test system: L6; experiment: Effect on [3H]2-deoxy-D-glucose uptake in rat L6 cells at 20 mM upto 48 hrs relative to control; type: functional
[5] = test system: L6; experiment: Increase in [3H]2-deoxy-D-glucose uptake in rat L6 cells preincubated with 23 mM D-glucose for 24 hrs at 5 mM after 7 hrs relative to control; type: functional
Method in brief: (§2)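 L6 myotubes were preconditioned 24 h at 23.0 mM D-glucose, then given fresh αMEM with 23.0 mM D-glucose plus agent for 7 h. Insulin (200 nM) was added for the last 30 min. A 5-min [3H]dGlc uptake (0.1 mM dGlc, 1.3 µCi/mL) was run in PBS at room temperature, with the 23.0 mM glucose basal rate set to 100%.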

[6] = test system: L6; experiment: Activation of 5-AMP-induced AMPKalpha in rat L6 cells assessed as […] phosphorylation at 0.25 M relative to control; type: cell-based
Method in brief: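 AICAR-type positive control on L6 myotubes: 0.25 M D-sorbitol for 30 min. Whole-cell lysates were blotted for total AMPKα and phospho-Thr172 AMPKα, detected by ECL, with bands quantified by densitometry.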

[7] = test system: L6; experiment: Effect on [3H]2-deoxy-D-glucose uptake in rat L6 cells at 5 mM after 7 hrs relative to control in presence of insulin; type: functional, cell-based; method in brief: as §2
[8] = test system: L6; experiment: Increase in [3H]2-deoxy-D-glucose uptake in rat L6 cells at 20 mM preincubated 24 hrs with D-glucose assessed after 6 hrs relative to control; type: functional
Method in brief: (§3)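 L6 myotubes were preconditioned 24 h at 23.0 mM D-glucose, then incubated up to 10 h in the same medium plus pentose (20.0 mM for time course; dose-response for half-maximal and maximal). Cells were washed with PBS, then given a 5-min room-temperature uptake of 0.1 mM dGlc with 1.3 µCi/mL [3H]dGlc. Counts were normalised to protein against untreated controls.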

[9] = test system: L6; experiment: Effect on [3H]2-deoxy-D-glucose uptake in rat L6 cells at 200 uM relative to control; type: functional; method in brief: as §1
[10] = species: Homo sapiens; experiment: Activation of 5-AMP-induced AMPKalpha in human skeletal muscle cells assessed as […] phosphorylation at 4 mM relative to control
Method in brief: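 Primary human skeletal muscle myoblasts (rectus abdominis, donor) were differentiated into myotubes using the supplier's protocol. The agent was given at 4 mM for 1 h. Whole-cell lysates were separated by SDS-PAGE and Western blotted for AMPKα and […]-AMPKα, with HRP anti-rabbit IgG and ECL detection. Bands were quantified by film densitometry.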

[11] = test system: L6; experiment: Increase in GLUT1myc abundance in rat L6 cell membrane at 20 mM after 7 hrs; type: functional, cell-based; conditions: 20 mM
Method in brief: (§4)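 Myc-tagged GLUT1 or GLUT4 L6 myotubes were preconditioned at 5.5 or 23.0 mM glucose for 24 h, then treated in 10% FCS medium for 7 h (18 h for the 5 µM agent). Insulin was 200 nM for 30 min. Intact cells were labeled with rabbit anti-myc (1:200), fixed in 3% formaldehyde, and given HRP anti-rabbit IgG (1:2000). OPD colour was read at 492 nm.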

[12] = Effect on [3H]2-deoxy-D-glucose uptake in human skeletal muscle cells at 20 mM relative to control; type: functional
[13] = test system: L6; experiment: Maximal stimulation of [3H]2-deoxy-D-glucose uptake in rat L6 cells preincubated 24 hrs with D-glucose assessed after 6 hrs; type: functional; method in brief: as §3
[14] = test system: L6; experiment: Effect on [3H]2-deoxy-D-glucose uptake in rat L6 cells at 20 mM after 7 hrs relative to control in presence of insulin; type: functional, cell-based; method in brief: as §2
[15] = test system: L6; experiment: Increase in GLUT1myc abundance in rat L6 cell membrane at 5 µM after 18 hrs; type: functional, cell-based; method in brief: as §4
[16] = test system: L6; experiment: Increase in GLUT1myc abundance in rat L6 cell membrane at 50 uM after 7 hrs; type: functional, cell-based; method in brief: as §4
[17] = test system: L6; experiment: Increase in GLUT4myc abundance in rat L6 cell membrane at 20 mM after 7 hrs; type: functional, cell-based; method in brief: as §4
[18] = test system: L6; experiment: Inhibition of [3H]2-deoxy-D-glucose uptake in rat L6 cells at 20 mM in presence of 100 nM wortmannin; type: functional, cell-based
Method in brief: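 L6 myotubes at 23 mM D-glucose received 100 nM wortmannin 30 min before the agents. Treatment ran in 10% FCS medium for 7 h (18 h for the 5 µM agent). A 5-min [3H]dGlc uptake (0.1 mM dGlc, 1.3 µCi/mL) in PBS at room temperature followed, with the vehicle basal rate set to 100%.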

[19] = test system: L6; experiment: Activation of 5-AMP-induced AMPKalpha in rat L6 cells assessed as reduction in Tyr172 phosphorylation at 20 mM relative to control in presence of compound C; type: cell-based; parameters: scale not given: the % may be the effect or the level left
[20] = test system: L6; experiment: Induction of [3H]2-deoxy-D-glucose uptake in rat L6 cells at 20 mM after 6 hrs relative to control; type: functional; method in brief: as §3
[21] = test system: L6; experiment: Activation of AMPKalpha in rat L6 cells assessed as ATP concentration per mg of protein at 20 mM in presence of 23 mM D-glucose; type: cell-based
Method in brief: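 L6 myotubes were preconditioned at 5.0 or 23.0 mM D-glucose for 24 h, then treated. Cells were washed in cold 0.15 M Tris-HCl pH 7.75 and extracted with ice-cold 0.5% TCA. The cleared supernatant was assayed with luciferase/D-luciferin luminescence at room temperature against an ATP standard curve, expressed per mg protein. DNP 5 mM for 10 min served as the positive control.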

[22] = test system: L6; experiment: Increase in GLUT1myc abundance in rat L6 cell membrane at 150 uM after 7 hrs; type: functional, cell-based; method in brief: as §4
[23] = species: Homo sapiens; experiment: Activation of 5-AMP-induced AMPKalpha in human skeletal muscle cells assessed as Tyr172 phosphorylation at 20 mM relative to control
Method in brief: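 Primary human skeletal myoblasts from the rectus abdominis of a donor were differentiated into myotubes and treated in medium with 10% (v/v) FCS, 23.0 mM D-glucose and agent, with vehicle controls. Whole-cell lysates were Western blotted for total AMPKα and […]-AMPKα, with ECL detection and densitometry.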

[24] = test system: L6; experiment: Decrease in GLUT4myc abundance in rat L6 cell membrane pretreated with 23.0 mM D-glucose for 24 hrs at 20 mM after 7 hrs; type: functional; parameters: scale not given: the % may be the effect or the level left
[25] = test system: L6; experiment: Induction of [3H]3-O-methyl-D-glucose uptake in rat L6 cells at 20 mM after 6 hrs relative to control; type: functional
Method in brief: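 L6 myotubes were preconditioned 24 h at 23.0 mM glucose, then given D-xylose at 20.0 mM for 6 h. Cells were PBS-washed and incubated 90 s at room temperature with 10 µM 3-O-methylglucose, 5.0 µCi/mL [3H]MeGlc and 0.5 µCi/mL [14C]sucrose. The stop wash was ice-cold PBS with 20 mM glucose, 10 µM cytochalasin B and 2 mM HgCl2. Extracellular 3H was subtracted using sucrose counts.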

[26] = test system: L6; experiment: Activation of 5-AMP-induced AMPKalpha in rat L6 cells assessed as Tyr172 phosphorylation at 20 mM relative to control; type: cell-based
Method in brief: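 L6 myotubes preconditioned 24 h in αMEM with 2% FCS and 23.0 mM D-glucose, then given fresh medium with 10% (v/v) FCS, 23.0 mM D-glucose and test agent; controls received vehicle. Whole-cell lysates (Tris pH 7.5 with phosphatase and protease inhibitors) were blotted for AMPKα and […]-AMPKα, detected by ECL, and bands quantified by densitometry.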

[27] = test system: L6; experiment: Half-maximal stimulation of [3H]2-deoxy-D-glucose uptake in rat L6 cells preincubated 24 hrs with D-glucose assessed after 6 hrs; type: functional; method in brief: as §3
[28] = test system: L6; experiment: Effect on [3H]2-deoxy-D-glucose uptake in rat L6 cells at 50 uM relative to control; type: functional; method in brief: as §1

COC(OC)[C@@H]1OC(c2ccccc2)O[C@@H]2COC(c3ccccc3)O[C@@H]21 (some centres undefined)
fold change (FC) [1]: 1.06
MCC [2]: 300 µM

CCCS[C@@H]1OC[C@@H](O)[C@H](O)[C@H]1O
fold change (FC) [3]: 0.92
MCC [2]: 200 µM

CO[C@H]1C(O)OC[C@@H](O)[C@@H]1O (some centres undefined)
MCC [2]: 50000 µM

COC[C@H]1OC(O)[C@H](O)[C@H]1O (some centres undefined)
fold change (FC) [4]: 1.03
MCC [2]: 50000 µM

CO[C@@H]1COC(O)[C@H](O)[C@H]1O (some centres undefined)
fold change (FC) [4]: 0.99
MCC [2]: 50000 µM

CO[C@H]1[C@H](O)COC(O)[C@@H]1O (some centres undefined)
fold change (FC) [5]: 2.1

OC[C@@H](O)[C@@H](O)[C@H](O)[C@@H](O)CO
Activity [6]: Active

CCOC1OC[C@@H](O)[C@H](O)[C@H]1O (some centres undefined)
fold change (FC) [4]: 1.01
MCC [2]: 50000 µM

CCCO[C@H]1[C@H](O)COC(O)[C@@H]1O (some centres undefined)
Activity [7]: Active
fold change (FC) [5]: 3.89

O[C@@H]1[C@@H](O)[C@@H](OCc2ccccc2)OC[C@H]1O
fold change (FC) [3]: 0.9
MCC [2]: 500 µM

CCO[C@H]1[C@H](O)COC(O)[C@@H]1O (some centres undefined)
Activity [7]: Active
fold change (FC) [5]: 2.79

CO[C@H]1OC[C@@H](O)[C@H](O)[C@H]1O
Activity [7]: Active
fold change (FC) [5]: 1.98

OC1OC[C@@H](O)[C@@H](O)[C@@H]1O (stereo partly drawn) [D-ARABINOSE]
fold change (FC) [8]: 1.38

CCCCO[C@H]1[C@H](O)COC(O)[C@@H]1O (some centres undefined)
fold change (FC) [4]: 0.94
MCC [2]: 1000 µM

CC(=O)O[C@@H]1OC[C@@H](OC(C)=O)[C@H](OC(C)=O)[C@H]1OC(C)=O
fold change (FC) [9]: 0.99
fold change (FC) [4]: 1.05
MCC [2]: 500 µM

NC(=O)c1ncn([C@@H]2O[C@H](COP(=O)(O)O)[C@@H](O)[C@H]2O)c1N
Activity [10]: Active

O[C@H]1OC[C@@H](OCc2ccccc2)[C@H](OCc2ccccc2)[C@H]1OCc1ccccc1
fold change (FC) [3]: 0.94
MCC [2]: 200 µM

O=C[C@H](O)[C@@H](O)[C@H](O)CO [XYLOSE]
Activity [11]: inactive
fold change (FC) [12]: 1.43
Activity [13]: 13.7 mM
Activity [14]: Active
fold change (FC) [8]: 1.77
Activity [15]: inactive
Activity [16]: inactive
Activity [17]: Active
Activity [18]: Active
Activity [19]: 68.9%
fold change (FC) [20]: 1.51
Activity [21]: 1.6 mmol
Activity [22]: inactive
Activity [23]: Active
Activity [24]: 50%
fold change (FC) [25]: 1.69
fold change (FC) [26]: 3.23
Activity [27]: 5.8 mM

COC(OC)[C@@H]1OC(c2ccc(F)cc2)O[C@@H]2COC(c3ccc(F)cc3)O[C@@H]21 (some centres undefined)
MCC [2]: 250 µM

CO[C@@H]1OC[C@@H](OC(=O)C(C)(C)C)[C@H](OC(=O)C(C)(C)C)[C@H]1OC(=O)C(C)(C)C
fold change (FC) [3]: 1.03
MCC [2]: 150 µM

CO[C@@H]1OC[C@@H](OC(=O)c2ccccc2)[C@H](OC(=O)c2ccccc2)[C@H]1OC(=O)c1ccccc1
fold change (FC) [1]: 1.01
MCC [2]: 250 µM

CC1(C)O[C@H]2O[C@H](CO)[C@H](O)[C@H]2O1
fold change (FC) [28]: 0.94
MCC [2]: 150 µM

CCCCCCCCCCCC(=O)S[C@@H]1OC[C@@H](O)[C@H](O)[C@H]1O
fold change (FC) [1]: 0.98
MCC [2]: 400 µM

CC1(C)OC[C@H]2O[C@@H]3OC(C)(C)O[C@@H]3[C@H]2O1
fold change (FC) [28]: 1.08
MCC [2]: 100 µM
